This note sets out measurements from the RNAGym collection of RNA variant scans (doi:10.1101/gad.245936.114).

The labels stand for the following.
B1: tRNA (parent)
chain: CUCUCGGUAGCCAAGUUGGUUUAAGGCGCAAGACUUUAAUUUAUCACUACGAAAUCUUGAGAUCGGGCGUUCGACUCGCCCCCGGGAGAUUUUUUCCUCGAGCAA

Fewer inactive variants are shown than the library holds.

Variants of B1 are the subject of the data set. Nature of the data set: nonsense suppression (GFP-seq) (ratio to wild type); higher = more function; SUP4oc tRNA, yeast GFP reporter sort-seq. A digest of the protocol:
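Each variant's nonsense suppression (GFPSEQ) is a cell-share-weighted bin median GFP/RFP relative to the unmutated parent tRNA. Yeast with genome-integrated tRNA variants from a ~3% random-mutation library, a galactose-driven GFP ochre reporter and RFP were grown in raffinose/galactose medium with 80 mg/L adenine, then sorted into GFP/RFP bins for Illumina sequencing. Variants needed ≥100 reads and ≥30 cells.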
G88C: the nonsense suppression was determined as 0.028. The value for G88U A89C was at most 0.026; that for G88U A89G was at most 0.026. Turning to A87G, the nonsense suppression came to 1.16.
